The RNAGym collection of RNA variant scans (doi:10.1038/nmeth.2970)

B1: NELF-E aptamer (parent)
chain: CCCAACGACUGCCGAGCGAGAUUACGCUUGAGCGCCCCACUGAGGAUGCCCACGGGCGAUUGGGGCACGG

Variants of: B1
Assay: HiTS-RAP
Settings: with NELF-E (Drosophila)
Summary of the method: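 Aptamer DNA templates bearing a T7 promoter and a ter site were sequenced on an Illumina GAIIx flowcell. T7 RNA polymerase then transcribed them in situ, and GST-Tus halted transcription over 30 minutes at 37°C. After a 30-minute room-temperature equilibration with NELF-E-mOrange at 0.064 to 1000 nM in HEPES binding buffer, clusters were imaged, using only the first binding curve. Intensities normalised to sequencing intensity were averaged per sequence and fitted with weighted Hill fits to give Kd, retaining only fits whose variance stayed under 1,000,000.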

Variant | Kd [nM]
G34A U41G | 7.5
U10G U60G | 6.36
U10G U60C | 8.47
A4G C40U | 64.8
C9U U29G | 5.3
C51U | 6.66
C6G A67U | 6.45
G7U C35U | 8.9
U23G C66U | 6
A5U A15U | 6.62
C9G G65U | 7.11
C17G C25G | 4.76
G14U G54A | 12.6
U22G G34U | 5.88
A24G G63U | 11
C9G A52C | 7.38
A8U G26A | 4.2
A21G U22G | 5.72
G14U C25U | 7.71
U41G G63A | 16.8
G16U G34A | 9.22
C6U C25G | 7.85
U29G C35G | 4.89
U22G A52C | 6.52

Variant | Kd [nM]
G26C C27G | 3.95
C38U A39G | 6.36
U29G G48U | 6.22
A8G A19U | 5.53
U23G C37U | 13.8
C12U C13G | 5.4
C6G A8U | 5.7
C9G G62A | 26.9
U22G C33G | 6.1
U23G A59G | 57.5
C12G A67U | 7.12
U10A A67G | 4.3
C12G G16U | 7.23
C17G U47G | 4.63
A5U C66U | 4.52
C40U U41G | 7.61
C6G U29A | 5.51
C6G C57G | 6.54
G7U G48A | 12
U23G C53A | 6.72
A24G C53U | 4.2
A15G A24G | 6.12
A8C U10G | 6.49
G7U G63A | 19.9

Variant | Kd [nM]
A39U A67G | 27.3
A4U G16U | 6.93
G14A G30A | 5.61
C12G U61A | 39.1
U41G C49U | 28
C68A | 5.29
A8G U47G | 7.16
C6A U10G | 5.78
C6G G11A | 6.31
A5U G56U | 6.51
A5U G56A | 7.71
A4U U10A | 4.41
C13G C37A | 21.7
U28C U61A | 43.5
A8G G11A | 6.3
C6G A43G | 34.4
U23G C25G | 5.84
U10G G44C | 34.8
U10G G56C | 27.1
G7U G64U | 7.33
C6U G42A | 52.7
C17G C33U | 5.64
U22G A46G | 35.8
U10G A15G | 4.72

Variant | Kd [nM]
A5U U29A | 5.62
C6G G26U | 5.54
A8G C25U | 5.14
C6G G30A | 4.52
U23G A24G | 5.97
A8U G11A | 6.46
C6G C38A | 45.1
C9G C38U | 8.24
U23G G44U | 6.93
U23G G44A | 68.6
U10G C38U | 9.49
U23G G64A | 6.56
U41G C66U | 4.15
G7U U28A | 5.51
A4G G14U | 6.38
U23G C33U | 6.01
C13G G26A | 4.79
A4G C13G | 5.3
A5G G62A | 13.5
C13U U23G | 4.9
G20A A21G | 7.05
G7U A46G | 56
G20U U29G | 6.19
A5G G56U | 7.96

Variant | Kd [nM]
A4G A15G | 4.97
A8U A67G | 5.61
U23G G65U | 6.65
A5G | 5.54
C6U C12G | 5.7
G16U A19G | 6.97
A8U C27U | 4.24
U29G U41C | 67.5
C12U A24G | 5.74
A24G C37G | 7.93
C6U G34A | 6.54
C6U G56U | 6.57
A4U A19U | 5.66
G7U U23G | 6.08
C6G A39U | 28.8
A5C A8G | 6.78
C6U A8U | 7.13
G16U A31U | 6.75
C13G C25U | 5.55
U10G C57G | 7.81
A5G A39C | 22.3
C38A | 31.4
U10A U23C | 5.46
A4G C49U | 20.8

Variant | Kd [nM]
C17U A31G | 5.15
A4U G64A | 10.1
A24G G54A | 11.9
C9G U47A | 11.9
C13G U61A | 38.3
C9G G56A | 7.64
G7U U10G | 5.68
U10G | 4.49
C13G G65A | 5.31
A31G G65A | 9.82
U29A A67U | 5.96
U10G A43G | 18.8
C25A | 4.89
G16U C25G | 7.48
A21U | 5.14
C9U U22G | 5.55
U23A U29G | 5.75
A8U C51U | 10.8
U41G G45A | 53.9
C6G C66A | 5.34
G16U G56A | 13.2
U10G C53U | 3.77
U10G C53A | 5.46
G14A C17G | 5.98

Variant | Kd [nM]
A5U C38U | 10.6
C9G C13G | 5.48
C6G G18U | 6.37
C6G G18A | 4.48
G11U C12G | 5.8
C12G A19G | 5.93
A4G G63C | 28.6
C6G G42A | 40.3
U22C U23G | 5
G18A | 4.61
C17G G65U | 7.17
G32A U41G | 5.08
A5U A59G | 81.5
A4G C9U | 5.95
A5G A8G | 6.06
A15G G16A | 8.29
A24G U29C | 4.85
A24G U29A | 4.42
A4G G62A | 20.8
U29C U41G | 5.09
A15G C17G | 5.93
C9G U22G | 5.5
A4U A15G | 5.02
